The target of assay [1] is cAMP and cAMP-inhibited cGMP 3',5'-cyclic phosphodiesterase 10A (Homo sapiens, UniProt Q9Y233). The experiment in a line: Inhibition of human recombinant PDE10A catalytic domain assessed reduction in [3H]cAMP hydrolysis preincubated with enzyme for 5 mins prior to substrate addition measured after 20 mins by scintillation proximity assay. The gist of the method: (§1)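 [3H]cAMP (40 nCi/mL, 1/3 Km) was added, then 20 min on ice (~30% turnover). Stopped with yttrium silicate SPA beads, settled 1.5 h at room temperature, CPM counted. IC50 from one-site competitive nonlinear fit, at least two independent runs.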
A general note: SPA uses beads or plates that emit light when radiolabelled molecules are held near them.

The target of assay [2] is 3',5'-cyclic-AMP phosphodiesterase 4A (Homo sapiens, UniProt P27815). Description: Inhibition of human recombinant PDE4A assessed reduction in [3H]cAMP hydrolysis preincubated with enzyme for 5 mins prior to substrate addition measured after 20 mins by scintillation proximity assay. The gist of the method: as §1
For assay [3], the target named is cGMP-inhibited 3',5'-cyclic phosphodiesterase 3A (Homo sapiens, UniProt Q14432). Description: Inhibition of human recombinant PDE3A assessed reduction in [3H]cAMP hydrolysis preincubated with enzyme for 5 mins prior to substrate addition measured after 20 mins by scintillation proximity assay. The gist of the method:
as §1

In assay [4] the target is 3',5'-cyclic-AMP phosphodiesterase 4B (Homo sapiens, UniProt Q07343). Description: Inhibition of human recombinant PDE4B assessed reduction in [3H]cAMP hydrolysis preincubated with enzyme for 5 mins prior to substrate addition measured after 20 mins by scintillation proximity assay. The gist of the method:
as §1

The target in assay [5] is cGMP-inhibited 3',5'-cyclic phosphodiesterase 3B (Homo sapiens, UniProt Q13370). The experiment in a line: Inhibition of human recombinant PDE3B assessed reduction in [3H]cAMP hydrolysis preincubated with enzyme for 5 mins prior to substrate addition measured after 20 mins by scintillation proximity assay. The gist of the method:
as §1

cGMP-inhibited 3',5'-cyclic phosphodiesterase 3B, sequence (Q13370 whole entry): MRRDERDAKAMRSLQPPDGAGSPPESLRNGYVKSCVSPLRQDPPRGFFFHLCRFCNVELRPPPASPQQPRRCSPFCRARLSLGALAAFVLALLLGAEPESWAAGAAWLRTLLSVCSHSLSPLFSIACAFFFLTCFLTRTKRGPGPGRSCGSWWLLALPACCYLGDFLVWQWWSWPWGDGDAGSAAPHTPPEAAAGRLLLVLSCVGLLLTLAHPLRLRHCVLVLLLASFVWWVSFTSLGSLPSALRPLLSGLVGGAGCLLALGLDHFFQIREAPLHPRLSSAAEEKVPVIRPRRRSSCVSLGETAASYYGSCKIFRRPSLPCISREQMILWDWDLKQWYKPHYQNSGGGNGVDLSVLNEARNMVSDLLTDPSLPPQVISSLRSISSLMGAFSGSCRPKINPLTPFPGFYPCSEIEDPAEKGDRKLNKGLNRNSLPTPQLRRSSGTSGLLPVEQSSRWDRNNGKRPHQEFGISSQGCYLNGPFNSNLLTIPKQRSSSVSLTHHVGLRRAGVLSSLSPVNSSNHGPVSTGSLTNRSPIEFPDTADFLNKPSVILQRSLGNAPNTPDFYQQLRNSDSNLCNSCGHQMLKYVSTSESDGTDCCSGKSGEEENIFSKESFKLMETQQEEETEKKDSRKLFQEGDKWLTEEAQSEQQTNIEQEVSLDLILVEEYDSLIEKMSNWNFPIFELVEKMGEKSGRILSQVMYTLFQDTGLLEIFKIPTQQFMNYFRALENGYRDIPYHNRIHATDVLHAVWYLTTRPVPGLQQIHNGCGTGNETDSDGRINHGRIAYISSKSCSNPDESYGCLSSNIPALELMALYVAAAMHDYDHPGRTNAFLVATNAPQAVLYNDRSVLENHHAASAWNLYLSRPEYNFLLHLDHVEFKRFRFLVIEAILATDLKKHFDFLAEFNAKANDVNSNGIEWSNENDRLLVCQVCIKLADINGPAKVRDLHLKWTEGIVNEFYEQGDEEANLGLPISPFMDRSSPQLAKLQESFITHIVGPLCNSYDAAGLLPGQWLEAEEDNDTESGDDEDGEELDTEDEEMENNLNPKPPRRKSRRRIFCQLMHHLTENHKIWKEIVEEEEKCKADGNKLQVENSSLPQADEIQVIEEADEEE
cGMP-inhibited 3',5'-cyclic phosphodiesterase 3A, sequence (Q14432 whole entry): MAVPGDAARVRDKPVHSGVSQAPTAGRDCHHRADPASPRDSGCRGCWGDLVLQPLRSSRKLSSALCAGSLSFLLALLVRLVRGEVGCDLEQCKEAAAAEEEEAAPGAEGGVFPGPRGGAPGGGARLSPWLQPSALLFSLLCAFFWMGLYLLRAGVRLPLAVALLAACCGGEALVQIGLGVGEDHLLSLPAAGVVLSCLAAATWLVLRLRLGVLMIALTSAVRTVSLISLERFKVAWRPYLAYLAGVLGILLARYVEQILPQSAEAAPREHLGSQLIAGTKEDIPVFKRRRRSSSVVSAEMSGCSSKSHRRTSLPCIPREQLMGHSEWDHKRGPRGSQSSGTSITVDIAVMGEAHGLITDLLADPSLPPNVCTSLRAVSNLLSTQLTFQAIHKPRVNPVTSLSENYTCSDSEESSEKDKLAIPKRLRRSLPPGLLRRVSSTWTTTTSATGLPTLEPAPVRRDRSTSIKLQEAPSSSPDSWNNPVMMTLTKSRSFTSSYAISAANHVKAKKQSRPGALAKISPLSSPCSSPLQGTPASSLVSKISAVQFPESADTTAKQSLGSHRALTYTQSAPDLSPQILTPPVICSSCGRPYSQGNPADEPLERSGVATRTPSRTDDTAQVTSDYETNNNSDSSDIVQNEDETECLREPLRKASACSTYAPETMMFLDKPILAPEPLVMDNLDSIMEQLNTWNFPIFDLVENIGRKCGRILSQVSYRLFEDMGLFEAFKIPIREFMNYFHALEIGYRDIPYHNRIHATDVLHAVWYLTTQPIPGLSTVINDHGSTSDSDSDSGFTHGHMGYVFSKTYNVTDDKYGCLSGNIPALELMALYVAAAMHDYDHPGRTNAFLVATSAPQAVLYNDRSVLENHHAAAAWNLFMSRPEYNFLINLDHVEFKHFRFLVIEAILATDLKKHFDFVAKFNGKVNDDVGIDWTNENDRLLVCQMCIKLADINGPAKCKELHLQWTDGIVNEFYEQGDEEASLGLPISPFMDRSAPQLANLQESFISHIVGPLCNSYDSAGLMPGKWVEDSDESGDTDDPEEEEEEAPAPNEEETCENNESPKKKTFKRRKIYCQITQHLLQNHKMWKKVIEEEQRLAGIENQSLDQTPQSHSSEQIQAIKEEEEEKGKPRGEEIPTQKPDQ
3',5'-cyclic-AMP phosphodiesterase 4A, sequence (P27815 whole entry): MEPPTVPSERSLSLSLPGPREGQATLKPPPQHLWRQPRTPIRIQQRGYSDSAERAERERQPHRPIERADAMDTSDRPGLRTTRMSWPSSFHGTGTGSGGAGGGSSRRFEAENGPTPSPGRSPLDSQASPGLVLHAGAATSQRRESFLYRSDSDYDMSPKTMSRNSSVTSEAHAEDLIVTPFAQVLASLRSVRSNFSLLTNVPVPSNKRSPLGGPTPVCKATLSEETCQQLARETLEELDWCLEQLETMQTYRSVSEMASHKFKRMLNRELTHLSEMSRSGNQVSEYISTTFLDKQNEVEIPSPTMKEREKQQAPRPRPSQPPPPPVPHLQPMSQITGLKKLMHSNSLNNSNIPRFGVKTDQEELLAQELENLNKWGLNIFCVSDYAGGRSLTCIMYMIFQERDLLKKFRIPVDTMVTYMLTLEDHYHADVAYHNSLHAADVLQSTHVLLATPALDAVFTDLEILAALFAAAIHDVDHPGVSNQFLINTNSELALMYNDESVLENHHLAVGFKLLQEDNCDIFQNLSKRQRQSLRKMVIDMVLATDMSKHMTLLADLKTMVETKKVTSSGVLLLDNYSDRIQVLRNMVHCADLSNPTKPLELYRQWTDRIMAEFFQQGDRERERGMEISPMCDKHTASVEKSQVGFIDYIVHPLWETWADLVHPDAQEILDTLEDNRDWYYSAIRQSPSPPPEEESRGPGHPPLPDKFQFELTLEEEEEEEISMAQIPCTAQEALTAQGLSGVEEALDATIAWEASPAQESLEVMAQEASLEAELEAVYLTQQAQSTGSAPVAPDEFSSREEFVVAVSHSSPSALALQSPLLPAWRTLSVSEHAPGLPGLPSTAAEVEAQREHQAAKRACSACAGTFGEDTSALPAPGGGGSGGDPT
3',5'-cyclic-AMP phosphodiesterase 4B, sequence (Q07343 whole entry): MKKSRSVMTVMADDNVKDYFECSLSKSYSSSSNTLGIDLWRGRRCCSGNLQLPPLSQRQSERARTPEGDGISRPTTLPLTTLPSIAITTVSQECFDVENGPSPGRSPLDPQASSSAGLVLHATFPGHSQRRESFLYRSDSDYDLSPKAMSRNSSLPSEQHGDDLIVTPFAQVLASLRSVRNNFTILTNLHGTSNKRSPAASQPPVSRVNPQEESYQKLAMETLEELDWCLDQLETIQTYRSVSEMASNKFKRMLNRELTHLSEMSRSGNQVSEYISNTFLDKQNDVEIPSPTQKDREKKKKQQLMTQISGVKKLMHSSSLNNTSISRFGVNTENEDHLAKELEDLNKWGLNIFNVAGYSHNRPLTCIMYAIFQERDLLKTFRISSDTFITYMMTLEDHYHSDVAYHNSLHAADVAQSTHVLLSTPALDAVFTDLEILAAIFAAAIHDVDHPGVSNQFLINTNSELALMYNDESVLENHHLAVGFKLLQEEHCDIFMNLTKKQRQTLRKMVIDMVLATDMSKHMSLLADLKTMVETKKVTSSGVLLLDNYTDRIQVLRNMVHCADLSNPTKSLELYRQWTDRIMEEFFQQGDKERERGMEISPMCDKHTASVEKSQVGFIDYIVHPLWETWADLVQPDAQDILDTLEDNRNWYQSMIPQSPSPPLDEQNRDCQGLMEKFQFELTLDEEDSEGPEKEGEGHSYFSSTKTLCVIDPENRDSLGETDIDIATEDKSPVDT
cAMP and cAMP-inhibited cGMP 3',5'-cyclic phosphodiesterase 10A, sequence (Q9Y233 whole entry, the tested form may be a part): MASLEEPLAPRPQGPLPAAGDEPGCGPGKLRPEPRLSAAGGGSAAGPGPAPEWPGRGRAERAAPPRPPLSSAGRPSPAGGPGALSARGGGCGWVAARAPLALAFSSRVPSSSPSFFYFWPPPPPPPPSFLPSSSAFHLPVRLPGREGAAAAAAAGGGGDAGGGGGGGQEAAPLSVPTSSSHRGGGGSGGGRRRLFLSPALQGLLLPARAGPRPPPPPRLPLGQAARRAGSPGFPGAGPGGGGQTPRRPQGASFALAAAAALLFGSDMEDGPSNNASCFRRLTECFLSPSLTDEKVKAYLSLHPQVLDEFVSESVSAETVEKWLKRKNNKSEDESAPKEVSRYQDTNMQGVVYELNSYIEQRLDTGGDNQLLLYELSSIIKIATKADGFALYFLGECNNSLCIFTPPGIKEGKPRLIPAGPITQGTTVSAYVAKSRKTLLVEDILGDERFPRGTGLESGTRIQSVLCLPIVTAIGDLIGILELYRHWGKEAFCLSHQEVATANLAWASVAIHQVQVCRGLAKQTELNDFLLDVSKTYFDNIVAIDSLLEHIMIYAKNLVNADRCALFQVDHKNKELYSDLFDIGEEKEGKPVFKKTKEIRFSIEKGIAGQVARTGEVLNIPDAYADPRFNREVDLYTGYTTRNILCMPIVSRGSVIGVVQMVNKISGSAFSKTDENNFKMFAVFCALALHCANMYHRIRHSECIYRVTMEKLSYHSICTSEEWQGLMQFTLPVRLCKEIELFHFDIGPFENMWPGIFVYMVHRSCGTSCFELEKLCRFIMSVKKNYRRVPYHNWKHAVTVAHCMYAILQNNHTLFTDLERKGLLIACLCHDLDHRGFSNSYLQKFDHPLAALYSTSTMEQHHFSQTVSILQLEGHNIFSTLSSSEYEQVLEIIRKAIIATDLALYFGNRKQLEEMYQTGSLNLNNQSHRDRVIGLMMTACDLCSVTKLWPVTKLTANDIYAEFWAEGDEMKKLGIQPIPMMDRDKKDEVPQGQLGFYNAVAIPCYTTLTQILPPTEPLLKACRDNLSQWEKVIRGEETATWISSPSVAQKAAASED

On to `COc1ccc2nc(CSc3ccc(-c4c(-c5ccncc5)cnn4C)cc3)ccc2c1`, for which the IC50 in assay [1] turned out to be 0.61 µM.

As to `COc1ccc2ccc(CSc3ccc(-c4c(-c5ccncc5)cnn4C)cc3)nc2c1`, in assay [1], the concentration for half-maximal inhibition (IC50) is 0.635 µM.

As to `COc1cccc2ccc(CSc3ccc(-c4c(-c5ccncc5)cnn4C)cc3)nc12`, in assay [1], the IC50 turned out to be 3.05 µM.

Turning to `COc1cc(CNc2ccc(-c3c(-c4ccncc4)cnn3C)cc2)nc2ccccc12`, the IC50 in assay [1] worked out at 0.645 µM.

Consider `COc1ccc2nc(CNc3ccc(-c4c(-c5ccncc5)cnn4C)cc3)ccc2c1`, for which the IC50 in assay [1] was determined as 4.25 µM.

Regarding `COc1ccc2ccc(CNc3ccc(-c4c(-c5ccncc5)cnn4C)cc3)nc2c1`, in assay [1], the IC50 is 5.15 µM.

Turning to `COc1cccc2ccc(CNc3ccc(-c4c(-c5ccncc5)cnn4C)cc3)nc12`, the IC50 in assay [1] is 4.6 µM.

On to `COc1cc2ccccc2nc1COc1ccc(-c2nn(C)cc2-c2ccncc2)cc1`, for which the half-maximal inhibitory concentration (IC50) in assay [1] turned out to be 0.0004 µM; in assay [2], 3.85 µM; in assay [3] it was 123 µM; in assay [4], 3.43 µM; in assay [5] it was 82.7 µM.

`COc1cc(COc2ccc(-c3nn(C)cc3-c3ccncc3)cc2)nc2ccccc12`: the IC50 in assay [1] stood at 0.00028 µM; in assay [2] it was 2.56 µM; in assay [3] it was 27.5 µM; in assay [4], 1.79 µM; in assay [5], 3.85 µM.

Turning to `COc1cccc2nc(COc3ccc(-c4nn(C)cc4-c4ccncc4)cc3)ccc12`, the IC50 in assay [1] worked out at 0.06 µM.

Take `COc1ccc2nc(COc3ccc(-c4nn(C)cc4-c4ccncc4)cc3)ccc2c1`: the IC50 in assay [1] was 0.00182 µM; in assay [2], 3.37 µM; in assay [3] it was 78 µM; in assay [4], 2.56 µM; in assay [5] it was 9.75 µM.

With `COc1ccc2ccc(COc3ccc(-c4nn(C)cc4-c4ccncc4)cc3)nc2c1`, the half-inhibitory concentration (IC50) in assay [1] was 0.046 µM.

As for `COc1cccc2ccc(COc3ccc(-c4nn(C)cc4-c4ccncc4)cc3)nc12`, the IC50 in assay [1] stood at 0.0415 µM.

With `COc1cc(CSc2ccc(-c3nn(C)cc3-c3ccncc3)cc2)nc2ccccc12`, the IC50 in assay [1] is 0.168 µM.

With `COc1ccc2nc(CSc3ccc(-c4nn(C)cc4-c4ccncc4)cc3)ccc2c1`, the IC50 in assay [1] was determined as 0.415 µM.

On to `COc1ccc2ccc(CSc3ccc(-c4nn(C)cc4-c4ccncc4)cc3)nc2c1`, for which the IC50 in assay [1] was determined as 0.4 µM.

On to `COc1cccc2ccc(CSc3ccc(-c4nn(C)cc4-c4ccncc4)cc3)nc12`, for which the IC50 in assay [1] was found to be 0.635 µM.

For `COc1cc(CNc2ccc(-c3nn(C)cc3-c3ccncc3)cc2)nc2ccccc12`, the concentration for half-maximal inhibition (IC50) in assay [1] worked out at 13.9 µM.

On to `COc1ccc2nc(CNc3ccc(-c4nn(C)cc4-c4ccncc4)cc3)ccc2c1`, for which the IC50 in assay [1] worked out at 7.5 µM.

For the compound `COc1ccc2ccc(CNc3ccc(-c4nn(C)cc4-c4ccncc4)cc3)nc2c1`, the IC50 in assay [1] came out at 7.4 µM.

For the compound `COc1cccc2ccc(CNc3ccc(-c4nn(C)cc4-c4ccncc4)cc3)nc12`, the IC50 in assay [1] is 10.9 µM.

Regarding `COc1cc2ccccc2nc1COc1ccc(-c2c(-c3ccncc3)cnn2C)cc1`, the IC50 in assay [1] came out at 0.00024 µM; in assay [2], 199 µM; in assay [3], 18.7 µM; in assay [4], 31.5 µM; in assay [5], 16.9 µM.

As to `COc1cc(COc2ccc(-c3c(-c4ccncc4)cnn3C)cc2)nc2ccccc12`, the IC50 worked out at 0.00036 µM in assay [1]; 4.18 µM in assay [2]; 29 µM in assay [3]; 5.06 µM in assay [4]; 4.8 µM in assay [5].

On to `COc1cccc2nc(COc3ccc(-c4c(-c5ccncc5)cnn4C)cc3)ccc12`, for which, in assay [1], the concentration for half-maximal inhibition (IC50) worked out at 0.0814 µM.

`COc1ccc2nc(COc3ccc(-c4c(-c5ccncc5)cnn4C)cc3)ccc2c1`: the IC50 in assay [1] amounted to 0.00178 µM; in assay [2], 5.6 µM; in assay [3], 1.5 µM; in assay [4], 7.1 µM; in assay [5], 3 µM.

On to `COc1ccc2ccc(COc3ccc(-c4c(-c5ccncc5)cnn4C)cc3)nc2c1`, for which the concentration for half-maximal inhibition (IC50) in assay [1] is 0.095 µM.

For the compound `COc1cccc2ccc(COc3ccc(-c4c(-c5ccncc5)cnn4C)cc3)nc12`, the IC50 in assay [1] worked out at 0.199 µM.

Regarding `COc1cc(CSc2ccc(-c3c(-c4ccncc4)cnn3C)cc2)nc2ccccc12`, the IC50 in assay [1] was determined as 1.85 µM.

Usually IC50 stands for the concentration that inhibits the measured activity by half.

For the origin of these results see ChEMBL document CHEMBL3217426, “Synthesis and in vitro biological evaluation of pyrazole group-containing analogues for PDE10A” (Medchemcomm, 2013).
